# PAD4 inh – human PAD4 inhibitors, primary screen, biochemical, fluorescence polarization, 1536-well format; Protein-arginine deiminase type-4 (Homo sapiens), Q9UM07; recombinant PAD4, RCA probe fluorescence polarization; inhibition, % at 6.36 µM; actives 0.41% (n = 330,000);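 active = percent inhibition above a cutoff equal to the mean of all tested compounds plus 3 SD, cut at about 15% in these data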;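 note: 0% = PAD4 with RCA probe and DMSO and 100% = probe without PAD4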
# Apaf-1 inh – inhibitors of human Apaf-1 apoptosome, primary screen, biochemical, DEVD-Rh110 fluorescence, uHTS. actives 0.71% (n = 330,000). inhibition, % at 20 µM. reconstituted apoptosome caspase-3 activity. Apoptotic protease-activating factor 1 (Homo sapiens), O14727; active = inhibition of at least 40% at 20 µM;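 note: plate controls were DMSO wells for no effect and DEVD-CHO caspase inhibitor wells for full effect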
#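 System: Apoptosome proteins | Medium: Hepes pH 7.5 with detergent and BSA | Also added: Cytochrome c trigger plus (Z-DEVD)2-Rh110 caspase-3 substrate | Incubation: 30 min compound preincubation, 50 min activation, room temperature | Detection: Rhodamine 110 fluorescence at Ex 480/Em 540 nm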
# TDP2 inh – human TDP2 enzyme inhibitors, primary screen, biochemical, epi absorbance, recombinant enzyme; inhibition, % at 12.8 µM; T5PNP hydrolysis, p-nitrophenol absorbance 415 nm; Tyrosyl-DNA phosphodiesterase 2 (Homo sapiens), O95551; actives 0.34% (n = 370,000);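 active = inhibition above the mean of all tested compounds plus 3 SD, set per campaign, cut at about 25% in these data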;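 note: 0% = DMSO with enzyme and 100% = buffer with substrate but no TDP2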
#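 Material: recombinant human TDP2; quantity: TDP2 enzyme at 120 nM final; medium: Tris-HCl pH 7.5 with MgCl2; compound: single concentration, 12.8 µM nominal, with 1% DMSO; incubation: 2 h enzyme incubation at 37 °C; signal: epi absorbance; measure: percent inhibition; benchmarks: high control without enzyme, low control DMSO plus TDP2; repeats: singlicate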
# TCR CD3 inh – inhibitors of human TCR-CD3 interaction, primary screen, biochemical, fluorescence, TAMRA-labeled TCR probe | T-cell receptor (TCR) | actives 0.37% (n = 360,000) | inhibition, % at 9.4 µM | AID 651800, 2012; in the data active = inhibition above about 19%;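 note: recombinant mutant TCR 2C K166C tagged with TAMRA read by polarization; 0% = receptor in buffer alone and 100% = receptor with positive control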
# GSTO1 inh – inhibitors of recombinant GSTO1, primary screen, counter-screen for RBBP9 inhibitor project, biochemical, fluorescence polarization; Glutathione S-transferase omega-1 (Homo sapiens), P78417; activity-based probe fluorescence polarization; inhibition, % at 5.96 µM; actives 1.1% (n = 300,000); AID 1974, 2009;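 active = inhibition above the campaign mean inhibition plus 3 SD, cut at about 35% in these data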;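 note: 0% = GSTO1-1 with DMSO and 100% = wells lacking GSTO1-1 enzyme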
# SIAE inh – human SIAE inhibitors, primary screen, biochemical, fluorescence polarization, FP-Rh probe, 1536-well HTS; Sialate O-acetylesterase (Homo sapiens), Q9HAT2; SIAE FP-Rh probe binding; inhibition, % at 9.66 µM; actives 0.69% (n = 370,000);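 active = inhibition above a cutoff: mean of compounds within the control limits plus 3 SD of those, cut at about 17% in these data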;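 note: 0% = plate median of compound wells and 100% = probe without SIAE protein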
# Target sequence (Q9HAT2 whole entry, looked up): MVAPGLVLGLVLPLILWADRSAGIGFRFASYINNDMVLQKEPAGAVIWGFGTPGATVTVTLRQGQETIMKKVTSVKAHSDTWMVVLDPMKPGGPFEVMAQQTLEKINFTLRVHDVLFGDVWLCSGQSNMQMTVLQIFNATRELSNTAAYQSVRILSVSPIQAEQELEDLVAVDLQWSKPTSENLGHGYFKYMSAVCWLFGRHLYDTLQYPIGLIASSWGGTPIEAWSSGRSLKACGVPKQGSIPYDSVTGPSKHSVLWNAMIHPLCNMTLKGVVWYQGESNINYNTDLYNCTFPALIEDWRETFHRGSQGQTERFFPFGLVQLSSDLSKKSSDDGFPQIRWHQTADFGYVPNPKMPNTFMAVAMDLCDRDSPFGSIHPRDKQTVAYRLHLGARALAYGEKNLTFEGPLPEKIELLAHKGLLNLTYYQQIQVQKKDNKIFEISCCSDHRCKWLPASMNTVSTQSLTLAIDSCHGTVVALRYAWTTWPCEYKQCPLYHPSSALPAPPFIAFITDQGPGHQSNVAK
# TDP2 inh conf – human TDP2 enzyme inhibitors, retest, confirmation, biochemical, epi absorbance, recombinant enzyme; shares compounds with TDP2 inh; absorbance read-out; inhibition, % at 12.8 µM; actives 22% (n = 1,100); AID 743263, 2014; in the data active = inhibition above about 25%;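 note: 0% = vehicle with enzyme and 100% = no enzyme buffer only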
# Numbers without * were called inactive; . = not tested or not shown. An excerpt weighted towards active compounds, which were near 2.4% of everything screened.
SMILES,PAD4 inh,Apaf-1 inh,TDP2 inh,TCR CD3 inh,GSTO1 inh,SIAE inh,TDP2 inh conf
CCOc1ccccc1N(CC(=O)N(C)Cc1ccccc1)S(=O)(=O)c1ccccc1,-2,4,8,10,3,-2,.
NC(=O)C1(NC(=O)[C@@H]2CC3(CC(c4cccc(NC(=O)[C@@H]5CCC(=O)N5)c4)=NO3)CN2C(=O)c2cnccn2)CC1 (stereo not given in full),-2,-3,4,2,5,2,.
Cc1ccc(-n2c3nc(=O)[nH]c(=O)c-3cc3cc([N+](=O)[O-])ccc32)cc1,-1,34,46*,-7,16,3,41*
CC(C)(C)C(=O)Nc1ccc(C(=O)N/N=C/c2ccccc2OC(=O)c2ccccc2)cc1,-1,5,0,4,-3,-68,.
COc1cccc(-c2ccc3ncnc(NCc4cccs4)c3c2)c1,-4,8,-17,2,.,-14,.
O=C(NC1C(=O)NNC1c1ccccc1)c1ccc(F)cc1 (stereo not given),-7,34,26*,1,8,3,6
CC(C)Oc1ccc(C(=O)N2CCC(CCC(=O)NC3CC3)CC2)cc1,.,.,1,5,.,-1,.
CCOc1ccc(NC(=O)C2CCN(c3nnnn3-c3ccccc3)CC2)cc1,2,0,-13,-7,2,-5,.
Cc1ccc(S(=O)(=O)N2CCOCC2)cc1NC(=O)CSc1nnc2n1CCCCC2,-2,-2,-7,-6,.,3,.
Cc1ccccc1NC(=O)c1ccccc1NC(=O)c1cccs1,2,8,27*,-2,-6,8,0
CCOc1cc2c(C#N)c(N3CCCC3)nc(N)c2c(N)n1,1,7,-2,4,-5,3,.
O=C(NCCN1CCOCC1)c1ccncc1,-3,1,-6,2,-2,-6,.
Cc1ccc(/C=C2/C(=O)c3ccc(C(=O)O)cc3C2=O)o1,.,.,26*,4,.,-23,25*
C[C@H]1CN([C@@H](C)CO)S(=O)(=O)c2ccc(Br)cc2O[C@H]1CN(C)Cc1ccc(F)cc1,.,.,3,3,.,3,.
Cc1ccc(Cl)cc1NS(=O)(=O)c1cn(C)nc1C,-3,7,25*,2,-2,10,11
CN1C(=O)[C@@H]2C[C@@]3([C@@]45C[C@H]6C(=O)N(C)[C@@H](Cc7ccccc7)C(=O)N6[C@@H]4Nc4ccccc45)c4ccccc4N[C@H]3N2C(=O)[C@@H]1Cc1ccccc1,0,17,12,4,7,-2,.
O=C(CSc1nncs1)Nc1ccc(S(=O)(=O)N2CCCC2)cc1,-1,-4,-16,-8,13,2,.
CCc1ccc2cc(F)cc(F)c2n1,.,.,45*,-3,.,2,-9
Cc1ccccc1CN1CCN(C(=O)c2ccco2)CC1,-2,-2,28*,-7,-2,-1,6
COC(=O)C1(C#N)C(c2ccccc2)C1(C(=O)OC)C(=O)OC (stereo not given),3,5,5,0,9,6,.
CCOc1ccc(N2CC(C(=O)NCCc3c[nH]c4ccc(C)cc34)CC2=O)cc1 (stereo not given),-1,-1,-6,3,-6,6,.
COc1ccc(N(C(=O)c2ccco2)C(C(=O)NC2CCCC2)c2ccco2)cc1OC (stereo not given),2,7,0,-9,0,-2,.
CCCC(=O)NC1=C(Cl)C(=O)c2ccccc2C1=O,.,.,26*,-4,.,-1,53*
O=C1NNC(c2ccccc2)=N/C1=C\c1ccccc1Cl,.,.,56*,-5,.,-2,62*
COCCNC(=S)Nc1ccc2nsnc2c1,-3,-5,74*,10,13,7,2
SMILES,PAD4 inh,Apaf-1 inh,TDP2 inh,TCR CD3 inh,GSTO1 inh,SIAE inh,TDP2 inh conf
CC(C)(C)NC(=O)CCC1COc2ccccc2O1 (stereo not given),1,-19,-2,-2,2,1,.
Cc1noc(C)c1S(=O)(=O)N1CCCC(C(=O)NCc2ccccc2Cl)C1 (stereo not given),-1,-4,27*,3,4,4,0
COc1cc(/C=C2\C(=O)N(c3ccccc3)N=C2C)ccc1Oc1ccc([N+](=O)[O-])cc1[N+](=O)[O-],44*,.,65*,1,33,7,16
Cc1nnc(SCc2ccccc2)n(N)c1=O,3,-6,58*,6,3,0,-4
O=C(Nc1ccn(CCCNCc2ccccn2)c(=O)n1)OCc1ccccc1,.,.,-7,-5,.,-1,.
CCn1cc(S(=O)(=O)Nc2ncccn2)cn1,2,-8,25*,-1,-16,7,1
CC(=O)NC1C(=O)N(CCN2CCOCC2)c2ccc(C)cc21 (stereo not given),7,.,.,.,-9,.,.
COC(=O)CSc1nnc(CCc2nc3ccccc3[nH]2)n1C,4,2,1,-1,-6,2,.
CCC(=O)OC1(C)C(=O)C=C2C=C(CCCCNC(=O)OC(C)(C)C)OC=C2C1=O (stereo not given),-8,-3,.,.,17,.,.
NC1=C(Br)C(=O)c2ncccc2C1=O,.,.,62*,-1,.,2,65*
O=C(CCc1c[nH]c2ccccc12)Nc1ccc(Nc2cccnc2)c(Br)c1,.,.,-3,-6,.,17,.
C=CCOc1cccc(C2C(C(=O)c3ccco3)=C(O)C(=O)N2CCN2CCOCC2)c1 (stereo not given),-3,-5,41*,-3,2,-5,-7
Cc1ccc(C23CC4CC(CC(C(=O)N5CCN(C)CC5)(C4)C2)C3)cc1,-5,7,2,4,0,-2,.
COc1ccc(CN2CCCC(C(=O)N3CCCC3)C2)c(OC)c1 (stereo not given),-7,1,31*,0,-1,10,6
CC(C)C1=Nc2cccc3cccc(c23)N1,0,9,1,12,16,11,.
CN(C)C(CNC(=O)c1ccc(NS(=O)(=O)c2ccc(F)cc2)cc1)c1ccco1 (stereo not given),0,1,27*,0,5,6,5

# Screening data deposited in PubChem by several laboratories.
